ChEMBL document CHEMBL3576819, “Design, synthesis, biological evaluation and molecular docking studies of phenylpropanoid derivatives as potent anti-hepatitis B virus agents” (Eur J Med Chem, 2015)

Experiments:
Hepatitis B virus [1] = assay: Antiviral activity against Hepatitis B virus infected in human HepG2.2.15 cells assessed as inhibition of HBeAg secretion at 300 uM after 3 days by ELISA; type: functional; details: HepG2 2.2.15, 72 h
Outline: (§1)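 HepG2.2.15 cells (MEM, 10% FBS, 380 µg/ml G418) seeded at 1×10^5 cells/ml, held 24 h at 37 °C, then treated with various drug concentrations; medium with drug renewed every 3 d for up to 9 d. Culture medium sampled on days 3, 6 and 9, stored at -20 °C, and assayed for secreted antigen. Lamivudine as positive control; IC50 = 50% inhibition of secretion; means of at least two experiments.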

Hepatitis B virus [2] = assay: Antiviral activity against Hepatitis B virus infected in human HepG2.2.15 cells assessed as inhibition of HBeAg secretion by ELISA; type: functional, organism-based; details: HepG2 2.2.15; outline: as §1
Hepatitis B virus [3] = assay: Antiviral activity against Hepatitis B virus infected in human HepG2.2.15 cells assessed as inhibition of HBsAg secretion at 37.5 uM after 6 days by ELISA; type: functional; details: HepG2 2.2.15, 144 h; outline: as §1
[4] = Selectivity index, ratio of CC50 for human HepG2.2.15 cells to IC50 for Hepatitis B virus infected in human HepG2.2.15 cells assessed as inhibition of HBeAg secretion; type: functional
Outline: (§2)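 Selectivity index computed as CC50/IC50, with CC50 from cell death of HepG2.2.15 cells after 9 days of treatment (OD 450 nm) and IC50 from 50% inhibition of HBeAg or HBsAg secretion in the same cells; medium with drug renewed every 3 d.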

Hepatitis B virus [5] = assay: Antiviral activity against Hepatitis B virus infected in human HepG2.2.15 cells assessed as inhibition of HBeAg secretion at 300 uM after 9 days by ELISA; type: functional; details: HepG2 2.2.15, 216 h; outline: as §1
Hepatitis B virus [6] = assay: Antiviral activity against Hepatitis B virus infected in human HepG2.2.15 cells assessed as inhibition of HBsAg secretion at 300 uM after 3 days by ELISA; type: functional; details: HepG2 2.2.15, 72 h; outline: as §1
Hepatitis B virus [7] = assay: Antiviral activity against Hepatitis B virus infected in human HepG2.2.15 cells assessed as inhibition of HBsAg secretion by ELISA; type: functional, organism-based; details: HepG2 2.2.15; outline: as §1
Hepatitis B virus [8] = assay: Antiviral activity against Hepatitis B virus infected in human HepG2.2.15 cells assessed as inhibition of HBeAg secretion at 37.5 uM after 6 days by ELISA; type: functional; details: HepG2 2.2.15, 144 h; outline: as §1
Hepatitis B virus [9] = assay: Antiviral activity against Hepatitis B virus infected in human HepG2.2.15 cells assessed as inhibition of HBeAg secretion at 150 uM after 6 days by ELISA; type: functional; details: HepG2 2.2.15, 144 h; outline: as §1
Hepatitis B virus [10] = assay: Antiviral activity against Hepatitis B virus infected in human HepG2.2.15 cells assessed as inhibition of HBsAg secretion at 75 uM after 6 days by ELISA; type: functional; details: HepG2 2.2.15, 144 h; outline: as §1
Hepatitis B virus [11] = assay: Antiviral activity against Hepatitis B virus infected in human HepG2.2.15 cells assessed as inhibition of HBsAg secretion at 37.5 uM after 9 days by ELISA; type: functional; details: HepG2 2.2.15, 216 h; outline: as §1
[12] = Selectivity index, ratio of CC50 for human HepG2.2.15 cells to IC50 for Hepatitis B virus infected in human HepG2.2.15 cells assessed as inhibition of HBsAg secretion; type: functional; outline: as §2
[13] = Cytotoxicity against human HepG2.2.15 cells assessed as cell death after 9 days by MTT assay; type: cell-based, HepG2 2.2.15
Outline: (§3)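 HepG2.2.15 cells (MEM, 10% FBS, 380 µg/ml G418, 37 °C, 5% CO2) seeded at 1×10^5 cells/ml, cultured 24 h, then exposed to various drug concentrations; drug-containing medium renewed every 3 d. OD read at 450 nm after 9 days; percent cell death calculated; CC50 = concentration killing 50% of cells. Means of at least two experiments.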

Hepatitis B virus [14] = assay: Antiviral activity against Hepatitis B virus infected in human HepG2.2.15 cells assessed as cell survival at 300 uM after 9 days (reference value: 100%); type: functional; details: HepG2 2.2.15, 216 h; outline: as §3
Hepatitis B virus [15] = assay: Antiviral activity against Hepatitis B virus infected in human HepG2.2.15 cells assessed as inhibition of HBeAg secretion at 37.5 uM after 9 days by ELISA; type: functional; details: HepG2 2.2.15, 216 h; outline: as §1
Hepatitis B virus [16] = assay: Antiviral activity against Hepatitis B virus infected in human HepG2.2.15 cells assessed as inhibition of HBeAg secretion at 75 uM after 3 days by ELISA; type: functional; details: HepG2 2.2.15, 72 h; outline: as §1
Hepatitis B virus [17] = assay: Antiviral activity against Hepatitis B virus infected in human HepG2.2.15 cells assessed as cell survival at 37.5 uM after 9 days (reference value: 100%); type: functional; details: HepG2 2.2.15, 216 h; outline: as §3
Hepatitis B virus [18] = assay: Antiviral activity against Hepatitis B virus infected in human HepG2.2.15 cells assessed as inhibition of HBsAg secretion at 75 uM after 3 days by ELISA; type: functional; details: HepG2 2.2.15, 72 h; outline: as §1
Hepatitis B virus [19] = assay: Antiviral activity against Hepatitis B virus infected in human HepG2.2.15 cells assessed as inhibition of HBsAg secretion at 300 uM after 9 days by ELISA; type: functional; details: HepG2 2.2.15, 216 h; outline: as §1
Hepatitis B virus [20] = assay: Antiviral activity against Hepatitis B virus infected in human HepG2.2.15 cells assessed as inhibition of HBsAg secretion at 300 uM after 6 days by ELISA; type: functional; details: HepG2 2.2.15, 144 h; outline: as §1
Hepatitis B virus [21] = assay: Antiviral activity against Hepatitis B virus infected in human HepG2.2.15 cells assessed as inhibition of HBeAg secretion at 150 uM after 9 days by ELISA; type: functional; details: HepG2 2.2.15, 216 h; outline: as §1
Hepatitis B virus [22] = assay: Antiviral activity against Hepatitis B virus infected in human HepG2.2.15 cells assessed as inhibition of HBsAg secretion at 150 uM after 6 days by ELISA; type: functional; details: HepG2 2.2.15, 144 h; outline: as §1
Hepatitis B virus [23] = assay: Antiviral activity against Hepatitis B virus infected in human HepG2.2.15 cells assessed as inhibition of HBsAg secretion at 75 uM after 9 days by ELISA; type: functional; details: HepG2 2.2.15, 216 h; outline: as §1
Hepatitis B virus [24] = assay: Antiviral activity against Hepatitis B virus infected in human HepG2.2.15 cells assessed as inhibition of HBsAg secretion at 37.5 uM after 3 days by ELISA; type: functional; details: HepG2 2.2.15, 72 h; outline: as §1
Hepatitis B virus [25] = assay: Antiviral activity against Hepatitis B virus infected in human HepG2.2.15 cells assessed as inhibition of HBeAg secretion at 37.5 uM after 3 days by ELISA; type: functional; details: HepG2 2.2.15, 72 h; outline: as §1
Hepatitis B virus [26] = assay: Antiviral activity against Hepatitis B virus infected in human HepG2.2.15 cells assessed as inhibition of HBeAg secretion at 300 uM after 6 days by ELISA; type: functional; details: HepG2 2.2.15, 144 h; outline: as §1
Hepatitis B virus [27] = assay: Antiviral activity against Hepatitis B virus infected in human HepG2.2.15 cells assessed as inhibition of HBsAg secretion at 150 uM after 9 days by ELISA; type: functional; details: HepG2 2.2.15, 216 h; outline: as §1
Hepatitis B virus [28] = assay: Antiviral activity against Hepatitis B virus infected in human HepG2.2.15 cells assessed as cell survival at 150 uM after 9 days (reference value: 100%); type: functional; details: HepG2 2.2.15, 216 h; outline: as §3
Hepatitis B virus [29] = assay: Antiviral activity against Hepatitis B virus infected in human HepG2.2.15 cells assessed as inhibition of HBeAg secretion at 75 uM after 9 days by ELISA; type: functional; details: HepG2 2.2.15, 216 h; outline: as §1
Hepatitis B virus [30] = assay: Antiviral activity against Hepatitis B virus infected in human HepG2.2.15 cells assessed as cell survival at 75 uM after 9 days (reference value: 100%); type: functional; details: HepG2 2.2.15, 216 h; outline: as §3
Hepatitis B virus [31] = assay: Antiviral activity against Hepatitis B virus infected in human HepG2.2.15 cells assessed as inhibition of HBeAg secretion at 150 uM after 3 days by ELISA; type: functional; details: HepG2 2.2.15, 72 h; outline: as §1
Hepatitis B virus [32] = assay: Antiviral activity against Hepatitis B virus infected in human HepG2.2.15 cells assessed as inhibition of HBsAg secretion at 150 uM after 3 days by ELISA; type: functional; details: HepG2 2.2.15, 72 h; outline: as §1
Hepatitis B virus [33] = assay: Antiviral activity against Hepatitis B virus infected in human HepG2.2.15 cells assessed as inhibition of HBeAg secretion at 75 uM after 6 days by ELISA; type: functional; details: HepG2 2.2.15, 144 h; outline: as §1

SMILES	inhibition at 300 µM (Hepatitis B virus [1]) [%]	IC50 (Hepatitis B virus [2]) [µM]	inhibition at 37.5 µM (Hepatitis B virus [3]) [%]	Ratio CC50/IC50 [4]	inhibition at 300 µM (Hepatitis B virus [5]) [%]	inhibition at 300 µM (Hepatitis B virus [6]) [%]	IC50 (Hepatitis B virus [7]) [µM]	inhibition at 37.5 µM (Hepatitis B virus [8]) [%]	inhibition at 150 µM (Hepatitis B virus [9]) [%]	inhibition at 75 µM (Hepatitis B virus [10]) [%]	inhibition at 37.5 µM (Hepatitis B virus [11]) [%]	Ratio CC50/IC50 [12]	CC50 at 216 h [13] [µM]	viability at 300 µM (Hepatitis B virus [14]) [%]	inhibition at 37.5 µM (Hepatitis B virus [15]) [%]	inhibition at 75 µM (Hepatitis B virus [16]) [%]	viability at 37.5 µM (Hepatitis B virus [17]) [%]	inhibition at 75 µM (Hepatitis B virus [18]) [%]	inhibition at 300 µM (Hepatitis B virus [19]) [%]	inhibition at 300 µM (Hepatitis B virus [20]) [%]	further results
O=C(/C=C/c1ccc2c(c1)OCO2)O/N=C/c1cccs1	51.3	118	29.6	2.26	71.6	58.3	75.8	20.6	46.1	45.4	29.7	3.51	266	79.4	25.4	25.7	112	32.1	88.1	87.5	inhibition at 150 µM (Hepatitis B virus [21]): 51.5%; inhibition at 150 µM (Hepatitis B virus [22]): 63.2%; inhibition at 75 µM (Hepatitis B virus [23]): 52%; inhibition at 37.5 µM (Hepatitis B virus [24]): 20.4%; inhibition at 37.5 µM (Hepatitis B virus [25]): 15.9%; inhibition at 300 µM (Hepatitis B virus [26]): 63.2%; inhibition at 150 µM (Hepatitis B virus [27]): 63.1%; viability at 150 µM (Hepatitis B virus [28]): 92.2%; inhibition at 75 µM (Hepatitis B virus [29]): 42.9%; viability at 75 µM (Hepatitis B virus [30]): 105%; inhibition at 150 µM (Hepatitis B virus [31]): 33.5%; inhibition at 150 µM (Hepatitis B virus [32]): 46.3%; inhibition at 75 µM (Hepatitis B virus [33]): 32%
COc1cc(/C=C/C(=O)O/N=C/c2cccs2)cc2c1OCO2	41.9	105	23.3	6.47	65.8	59.3	74.4	16.1	40	37.4	29.7	9.1	677	95.6	29.2	25.6	119	35.5	77.9	67.3	inhibition at 150 µM (Hepatitis B virus [21]): 57.9%; inhibition at 150 µM (Hepatitis B virus [22]): 50.7%; inhibition at 75 µM (Hepatitis B virus [23]): 56.1%; inhibition at 37.5 µM (Hepatitis B virus [24]): 19.1%; inhibition at 37.5 µM (Hepatitis B virus [25]): 12.7%; inhibition at 300 µM (Hepatitis B virus [26]): 51.1%; inhibition at 150 µM (Hepatitis B virus [27]): 68.2%; viability at 150 µM (Hepatitis B virus [28]): 97.5%; inhibition at 75 µM (Hepatitis B virus [29]): 48.9%; viability at 75 µM (Hepatitis B virus [30]): 107%; inhibition at 150 µM (Hepatitis B virus [31]): 33.8%; inhibition at 150 µM (Hepatitis B virus [32]): 46.6%; inhibition at 75 µM (Hepatitis B virus [33]): 33.8%
COc1cc(/C=C/C(=O)O/N=C/c2ccco2)cc(OC)c1OC	29.2	190	15.2	5.54	58	36.7	173	17.9	34.3	28.9	15.8	6.06	1050	76.1	25.4	13.2	133	16.2	60.8	50.1	inhibition at 150 µM (Hepatitis B virus [21]): 45.1%; inhibition at 150 µM (Hepatitis B virus [22]): 36.4%; inhibition at 75 µM (Hepatitis B virus [23]): 36%; inhibition at 37.5 µM (Hepatitis B virus [24]): 8.45%; inhibition at 37.5 µM (Hepatitis B virus [25]): 5.59%; inhibition at 300 µM (Hepatitis B virus [26]): 42.6%; inhibition at 150 µM (Hepatitis B virus [27]): 47.1%; viability at 150 µM (Hepatitis B virus [28]): 93.2%; inhibition at 75 µM (Hepatitis B virus [29]): 35.6%; viability at 75 µM (Hepatitis B virus [30]): 127%; inhibition at 150 µM (Hepatitis B virus [31]): 22.6%; inhibition at 150 µM (Hepatitis B virus [32]): 23.7%; inhibition at 75 µM (Hepatitis B virus [33]): 25.8%
